Active and inactive are the calls of the source. No cut-off for these calls is given here.
Columns and labels:
[1] = biological target: T1, Protein cereblon/Protein deacetylase HDAC6 (Homo sapiens, UniProt Q9UBN7+Q96SW2); assay: Protac activity at CRBN/HDAC6 in human Jurkat cells assessed as HDAC6 degradation at 10 to 100 nM incubated for 6 hrs by Western blot analysis; assay type: cell-based
Target sequence in this assay (Q96SW2 whole entry, looked up): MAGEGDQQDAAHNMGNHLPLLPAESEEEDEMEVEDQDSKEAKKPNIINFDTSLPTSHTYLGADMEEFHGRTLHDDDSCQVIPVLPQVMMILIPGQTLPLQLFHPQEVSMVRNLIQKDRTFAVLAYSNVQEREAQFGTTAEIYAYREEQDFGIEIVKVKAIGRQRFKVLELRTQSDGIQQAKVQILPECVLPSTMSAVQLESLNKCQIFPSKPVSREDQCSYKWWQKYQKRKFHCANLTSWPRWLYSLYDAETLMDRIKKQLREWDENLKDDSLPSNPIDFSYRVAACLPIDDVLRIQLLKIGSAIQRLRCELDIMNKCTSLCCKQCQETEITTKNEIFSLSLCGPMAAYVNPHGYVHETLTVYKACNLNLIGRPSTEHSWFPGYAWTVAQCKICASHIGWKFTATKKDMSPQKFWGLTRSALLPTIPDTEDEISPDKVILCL
Target sequence in this assay (Q9UBN7 whole entry, looked up): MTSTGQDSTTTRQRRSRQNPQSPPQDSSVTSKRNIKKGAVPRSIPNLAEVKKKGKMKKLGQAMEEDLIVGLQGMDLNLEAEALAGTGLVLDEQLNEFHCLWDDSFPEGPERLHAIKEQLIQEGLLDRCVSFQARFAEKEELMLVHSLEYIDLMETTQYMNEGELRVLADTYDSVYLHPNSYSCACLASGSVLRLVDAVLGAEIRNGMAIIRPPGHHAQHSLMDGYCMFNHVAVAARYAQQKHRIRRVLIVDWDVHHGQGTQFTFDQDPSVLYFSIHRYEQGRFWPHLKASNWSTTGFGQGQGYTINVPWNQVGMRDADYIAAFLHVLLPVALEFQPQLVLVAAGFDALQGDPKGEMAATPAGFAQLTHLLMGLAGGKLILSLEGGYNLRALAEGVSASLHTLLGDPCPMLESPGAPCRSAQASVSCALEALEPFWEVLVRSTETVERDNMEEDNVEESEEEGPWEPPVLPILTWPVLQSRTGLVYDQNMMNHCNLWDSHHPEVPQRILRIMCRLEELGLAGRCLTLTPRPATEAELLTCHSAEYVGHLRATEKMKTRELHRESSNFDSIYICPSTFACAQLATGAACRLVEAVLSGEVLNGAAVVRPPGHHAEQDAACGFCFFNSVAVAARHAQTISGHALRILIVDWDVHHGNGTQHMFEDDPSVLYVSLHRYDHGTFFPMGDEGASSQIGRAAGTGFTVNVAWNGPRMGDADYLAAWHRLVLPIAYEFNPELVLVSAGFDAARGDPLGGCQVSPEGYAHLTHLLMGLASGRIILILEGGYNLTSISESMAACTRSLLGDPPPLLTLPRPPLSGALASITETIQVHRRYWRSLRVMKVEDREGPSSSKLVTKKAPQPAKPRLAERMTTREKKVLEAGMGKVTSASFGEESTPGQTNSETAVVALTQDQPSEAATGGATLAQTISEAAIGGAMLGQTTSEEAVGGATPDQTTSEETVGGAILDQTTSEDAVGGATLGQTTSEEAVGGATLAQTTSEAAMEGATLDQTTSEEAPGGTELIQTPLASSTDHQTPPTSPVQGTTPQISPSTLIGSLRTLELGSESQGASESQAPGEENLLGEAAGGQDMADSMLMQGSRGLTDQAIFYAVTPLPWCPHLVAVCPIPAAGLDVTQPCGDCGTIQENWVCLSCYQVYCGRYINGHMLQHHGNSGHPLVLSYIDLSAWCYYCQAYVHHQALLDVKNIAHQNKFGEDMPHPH

[2] = biological target: T1, Protein cereblon/Protein deacetylase HDAC6; assay: Protac activity at CRBN/HDAC6 in human A375 cells assessed as HDAC6 degradation up to 1 uM incubated for 6 hrs by Western blot analysis; assay type: cell-based
Target sequence in this assay (Q96SW2 whole entry, looked up): as the sequence (Q96SW2 whole entry, looked up) above
Target sequence in this assay (Q9UBN7 whole entry, looked up): as the sequence (Q9UBN7 whole entry, looked up) above

Histone deacetylase 5 = Histone deacetylase 5 (Homo sapiens, UniProt Q9UQL6); assay: Inhibition of human N-terminal tagged human HDAC5 expressed in HEK293T/17 using Boc-[TFA-Lys]-AMC as substrate preincubated for 10 mins followed by substrate addition and measured after 60 mins by fluorescence assay
Sequence of Histone deacetylase 5 (Q9UQL6 whole entry): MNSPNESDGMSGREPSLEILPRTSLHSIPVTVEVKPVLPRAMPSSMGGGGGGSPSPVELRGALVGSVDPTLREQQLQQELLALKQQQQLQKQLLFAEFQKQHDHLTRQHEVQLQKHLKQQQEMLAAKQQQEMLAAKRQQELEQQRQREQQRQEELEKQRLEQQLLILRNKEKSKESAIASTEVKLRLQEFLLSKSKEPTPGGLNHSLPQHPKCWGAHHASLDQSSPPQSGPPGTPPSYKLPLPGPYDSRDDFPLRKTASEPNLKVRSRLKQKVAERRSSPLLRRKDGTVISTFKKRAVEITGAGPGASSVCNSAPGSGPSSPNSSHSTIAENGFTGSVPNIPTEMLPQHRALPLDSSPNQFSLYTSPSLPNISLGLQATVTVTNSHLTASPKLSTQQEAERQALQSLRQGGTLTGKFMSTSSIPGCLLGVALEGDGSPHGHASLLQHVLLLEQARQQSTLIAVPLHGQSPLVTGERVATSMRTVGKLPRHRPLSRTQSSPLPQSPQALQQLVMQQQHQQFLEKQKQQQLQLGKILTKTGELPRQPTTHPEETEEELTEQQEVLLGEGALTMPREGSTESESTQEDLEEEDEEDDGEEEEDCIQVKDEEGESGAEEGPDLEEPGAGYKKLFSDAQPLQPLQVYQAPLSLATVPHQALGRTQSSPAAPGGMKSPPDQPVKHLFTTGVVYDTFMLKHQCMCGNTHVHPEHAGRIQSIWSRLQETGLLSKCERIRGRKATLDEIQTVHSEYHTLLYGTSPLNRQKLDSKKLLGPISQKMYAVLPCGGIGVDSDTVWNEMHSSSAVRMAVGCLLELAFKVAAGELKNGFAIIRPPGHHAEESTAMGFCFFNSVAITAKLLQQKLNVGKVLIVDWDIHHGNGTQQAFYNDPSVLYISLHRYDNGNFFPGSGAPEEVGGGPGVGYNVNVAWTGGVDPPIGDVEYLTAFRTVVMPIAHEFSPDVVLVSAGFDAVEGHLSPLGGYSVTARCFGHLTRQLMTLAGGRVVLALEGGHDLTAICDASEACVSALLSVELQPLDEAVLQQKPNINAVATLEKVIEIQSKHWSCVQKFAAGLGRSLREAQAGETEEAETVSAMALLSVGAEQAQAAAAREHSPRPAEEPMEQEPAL

[3] = biological target: T1, Protein cereblon/Protein deacetylase HDAC6; assay: Protac activity at CRBN/HDAC6 in human MM1S cells assessed as induction of alpha tubulin acetylation at 100 nM measured after 6 hrs in presence of proteasome inhibitor bortezomib by Western blot analysis; assay type: cell-based
Target sequence in this assay (Q96SW2 whole entry, looked up): as the sequence (Q96SW2 whole entry, looked up) above
Target sequence in this assay (Q9UBN7 whole entry, looked up): as the sequence (Q9UBN7 whole entry, looked up) above

[4] = biological target: T1, Protein cereblon/Protein deacetylase HDAC6; assay: Protac activity at CRBN/HDAC6 in human MM1S cells assessed as HDAC6 degradation at 10 to 100 nM measured after 6 hrs by Western blot analysis; assay type: cell-based
Target sequence in this assay (Q96SW2 whole entry, looked up): as the sequence (Q96SW2 whole entry, looked up) above
Target sequence in this assay (Q9UBN7 whole entry, looked up): as the sequence (Q9UBN7 whole entry, looked up) above

MM1.S [5] = assay: Effect on IKZF1 mRNA expression in human MM1S cells at 100 nM measured after 6 hrs by SYBR green dye-based qRT-PCR analysis; assay type: functional, cell-based
How it was run: (§1)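 After treatment, MM1S cells washed twice with cold PBS. Total RNA extracted and normalized, then reverse-transcribed. 10 ng cDNA amplified with SYBR Green: 50 °C 2 min, 95 °C 2 min, then 40 cycles of 95 °C 1 s / 60 °C 30 s, followed by a melt curve. Expression calculated by the 2−ΔΔCt method.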

[6] = biological target: Histone deacetylase (Homo sapiens) (UniProt Q13547+O15379+Q9UBN7+Q92769+Q9UQL6+Q8WUI4+Q9BY41+Q96DB2+P56524+Q9UKV0+Q969S8); conditions: at 100 nM
[7] = biological target: Cereblon/Ikaros (Homo sapiens) (UniProt Q96SW2+Q13422); assay: Protac activity at CRBN/IKZF1 in human MM1S cells assessed as IKZF1 degradation measured after 6 hrs by Western blot analysis; assay type: cell-based
[8] = biological target: Protein cereblon/Histone deacetylase 1 (Homo sapiens) (UniProt Q13547+Q96SW2); assay: Protac activity at CRBN/HDAC1 in human MM1S cells assessed as HDAC1 degradation at 100 nM measured after 6 hrs in presence of proteasome inhibitor MG132 by Western blot analysis; assay type: cell-based
Sequence of Protein cereblon/Histone deacetylase 1 (Homo sapiens) (Q13547 whole entry, looked up): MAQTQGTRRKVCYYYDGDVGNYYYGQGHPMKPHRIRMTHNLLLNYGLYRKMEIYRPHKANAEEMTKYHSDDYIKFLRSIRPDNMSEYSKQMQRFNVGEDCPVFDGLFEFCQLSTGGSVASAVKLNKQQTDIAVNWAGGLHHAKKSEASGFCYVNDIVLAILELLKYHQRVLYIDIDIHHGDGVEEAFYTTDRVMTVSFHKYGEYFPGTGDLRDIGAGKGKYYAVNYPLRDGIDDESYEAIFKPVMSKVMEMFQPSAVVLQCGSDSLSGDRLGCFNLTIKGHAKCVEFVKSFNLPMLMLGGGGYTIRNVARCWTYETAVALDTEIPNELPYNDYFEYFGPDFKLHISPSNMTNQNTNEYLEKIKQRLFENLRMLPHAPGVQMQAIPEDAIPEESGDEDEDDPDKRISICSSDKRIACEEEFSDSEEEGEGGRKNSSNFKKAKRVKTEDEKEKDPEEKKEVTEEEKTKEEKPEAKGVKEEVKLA
Sequence of Protein cereblon/Histone deacetylase 1 (Homo sapiens) (Q96SW2 whole entry, looked up): as the sequence (Q96SW2 whole entry, looked up) above

MM1.S [9] = assay: Effect on HDAC1 mRNA expression in human MM1S cells at 100 nM measured after 6 hrs by SYBR green dye-based qRT-PCR analysis; assay type: functional, cell-based; how it was run: as §1
[10] = biological target: T1, Protein cereblon/Protein deacetylase HDAC6; assay: Protac activity at CRBN/HDAC6 in human MM1S cells assessed as HDAC6 degradation measured after 6 hrs by ELISA; assay type: cell-based
How it was run: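 In-cell ELISA: MM1S cells (5 × 10^4 per well) seeded overnight, treated 6 h (dosed as 5× medium; 0.1 nM–1 μM or 10/100 nM). Fixed in 8% formaldehyde/TBS, permeabilized with 0.1% Triton X, peroxidase quenched with 1% H2O2, blocked in 5% BSA. Anti-HDAC6 rabbit mAb (1:1000, 2 h) then HRP secondary; TMB read as OD450 − OD570. Background wells lacked primary antibody. Signal normalized to Janus Green and to DMSO wells, n = 3. DC50/Dmax from three-parameter fit.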
Target sequence in this assay (Q9UBN7 whole entry): as the sequence (Q9UBN7 whole entry, looked up) above
Target sequence in this assay (Q96SW2 whole entry): as the sequence (Q96SW2 whole entry, looked up) above

MM1.S [11] = assay: Antiproliferative activity against human MM1S cells assessed as reduction in cell viability at 1 uM measured after 72 hrs by resazurin dye based assay; assay type: functional
[12] = biological target: T1, Protein cereblon/Protein deacetylase HDAC6; assay: Protac activity at CRBN/HDAC6 in human MM1S cells assessed as HDAC6 degradation at 100 nM measured after 6 hrs in presence of proteasome inhibitor MG132 by Western blot analysis; assay type: cell-based
Target sequence in this assay (Q96SW2 whole entry, looked up): as above
Target sequence in this assay (Q9UBN7 whole entry, looked up): as the sequence (Q9UBN7 whole entry, looked up) above

Activity [1]: Active
Activity [2]: Active
IC50 (Histone deacetylase 5): 0.3 to 30 µM
Activity [3]: inactive
Activity [4]: Active
inhibition [6]: inactive
Activity [7]: Dose-dependent effect
Activity [8]: inactive
DC50 [10]: 1.64 nM
Activity [12]: inactive
SMILES: CCCCN(Cc1ccc(C(=O)NO)cc1)C(=O)Nc1ccc(OCCCCCn2cc(CNc3cccc4c3C(=O)N(C3CCC(=O)NC3=O)C4=O)nn2)cc1 (stereo not drawn)
Activity (MM1.S [5]): Active
Activity (MM1.S [9]): Active
Activity (MM1.S [11]): Active

From ChEMBL document CHEMBL4311941, “Development of Multifunctional Histone Deacetylase 6 Degraders with Potent Antimyeloma Activity” (J Med Chem, 2019)
